From ChEMBL document CHEMBL2021906, “A synthetic chalcone as a potent inducer of glutathione biosynthesis” (J Med Chem, 2012)
The source made the active and inactive calls. No cut-off for these calls is given here.

How the values were obtained:
[1] = test system: MCF7; test: Increase in intracellular GSH level in human MCF7 cells expressing antioxidant response element at 10 uM after 24 hrs by HPLC analysis in presence of GCL inhibitor buthionine sulfoximine; format: functional, cell-based
[2] = test system: MCF7; test: Increase in intracellular GSH level in human MCF7 cells expressing antioxidant response element at 10 uM after 24 hrs by HPLC analysis; format: functional, cell-based
Outline: (§1)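 In 24-well plates, AREc32 cells were treated with 10 μM for 6 or 24 h. Cells were PBS-washed, sonicated, and acidified with meta-phosphoric acid (1% v/v final), then centrifuged. GSH in the supernatant was quantified by reverse-phase HPLC with electrochemical detection (pH 3 sodium phosphate/0.9% methanol mobile phase). Results are expressed as % of untreated control, n = 3.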

[3] = test system: MCF7; test: Increase in intracellular GSH level in human MCF7 cells expressing antioxidant response element at 10 uM after 6 hrs by HPLC analysis relative to control; format: functional; outline: as §1
[4] = test system: MCF7; test: Increase in intracellular GSH level in human MCF7 cells expressing antioxidant response element at 10 uM after 24 hrs by HPLC analysis relative to control; format: functional; outline: as §1
[5] = test system: MCF7; test: Increase in GCL holoenzyme formation in human MCF7 cells expressing antioxidant response element at 20 uM after 6 hrs by native-PAGE immunoblotting technique; format: functional, cell-based
Outline: (§2)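 AREc32 cells in six-well plates were treated with 20 μM for 6 h, then PBS-washed, sonicated in PBS, and the cleared supernatant concentrated by evaporation. GCL holoenzyme was immunoblotted after native PAGE; GCLC and GCLM after SDS PAGE. α-GAPDH served as internal standard. The experiment was repeated once.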

[6] = test system: MCF7; test: Increase in GCLC level in human MCF7 cells expressing antioxidant response element at 20 uM after 6 hrs by SDS-PAGE immunoblotting technique; format: functional, cell-based; outline: as §2
[7] = test system: MCF7; test: Increase in GCLM level in human MCF7 cells expressing antioxidant response element at 20 uM after 6 hrs by SDS-PAGE immunoblotting technique; format: functional, cell-based; outline: as §2
[8] = test system: MCF7; test: Increase in intracellular GSH level in human MCF7 cells expressing antioxidant response element at 10 uM after 24 hrs in presence of JNK inhibitor SP600125; format: functional, cell-based
Outline: (§3)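 AREc32 cells received 10 μM for 24 h along with 20 μM buthionine sulfoximine, SP600125, SB203580 or MnTDE-1,3-IP5+. Intracellular GSH was measured by HPLC with electrochemical detection after sonication and meta-phosphoric acid extraction. n = 3, with group differences tested at P < 0.05.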

[9] = target: T1, Nuclear factor erythroid 2-related factor 2 (Homo sapiens) (UniProt Q16236); test: Induction of Nrf2 transcriptional activity in human MCF7 cells antioxidant response element at 5 uM after 18 hrs by luciferase reporter gene assay relative to 2,5-DHC; format: cell-based
T1 sequence (whole entry): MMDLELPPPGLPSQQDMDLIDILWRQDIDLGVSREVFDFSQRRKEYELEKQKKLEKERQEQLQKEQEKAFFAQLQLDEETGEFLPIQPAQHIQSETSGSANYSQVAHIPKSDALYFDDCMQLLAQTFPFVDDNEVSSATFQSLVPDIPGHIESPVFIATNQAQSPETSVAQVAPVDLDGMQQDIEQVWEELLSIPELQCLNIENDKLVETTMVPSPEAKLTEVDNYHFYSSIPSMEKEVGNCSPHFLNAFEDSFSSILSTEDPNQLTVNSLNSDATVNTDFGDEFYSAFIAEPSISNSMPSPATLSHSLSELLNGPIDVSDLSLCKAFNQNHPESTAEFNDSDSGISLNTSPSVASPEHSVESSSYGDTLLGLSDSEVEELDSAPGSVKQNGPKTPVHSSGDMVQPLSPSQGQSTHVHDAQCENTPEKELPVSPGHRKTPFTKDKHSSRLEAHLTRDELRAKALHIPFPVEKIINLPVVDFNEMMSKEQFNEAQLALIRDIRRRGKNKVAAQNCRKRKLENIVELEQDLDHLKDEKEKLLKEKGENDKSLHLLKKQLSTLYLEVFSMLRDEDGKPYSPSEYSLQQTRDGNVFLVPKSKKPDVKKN
Outline: (§4)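 AREc32 cells (stable ARE-driven firefly luciferase) grown in 12-well plates to ~60% confluence were exposed to 5 μM for 18 h, alongside sulforaphane or tBHQ at 5 μM. Cells were lysed and centrifuged, and luciferase activity was read on a luminometer using an enhanced luciferase kit. n = 4.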

[10] = target: T1, Nuclear factor erythroid 2-related factor 2 (Homo sapiens); test: Induction of Nrf2 transcriptional activity in human MCF7 cells antioxidant response element at 5 uM after 18 hrs by luciferase reporter gene assay relative to sulforaphane; format: cell-based; outline: as §4
[11] = target: T1, Nuclear factor erythroid 2-related factor 2 (Homo sapiens); test: Induction of Nrf2 transcriptional activity in human MCF7 cells antioxidant response element at 5 uM after 18 hrs by luciferase reporter gene assay relative to tert-butylhydroquinone; format: cell-based; outline: as §4
[12] = target: T1, Nuclear factor erythroid 2-related factor 2 (Homo sapiens); test: Induction of Nrf2 transcriptional activity in human MCF7 cells antioxidant response element at 5 uM after 18 hrs by luciferase reporter gene assay in presence of p38 MAPK inhibitor SB203580; format: cell-based
[13] = target: T1, Nuclear factor erythroid 2-related factor 2 (Homo sapiens); test: Induction of Nrf2 transcriptional activity in human MCF7 cells antioxidant response element at 5 uM after 18 hrs by luciferase reporter gene assay in presence of catalytic antioxidant MnTDE-1,3-IP5+; format: cell-based
[14] = test system: MCF7; test: Cytotoxicity against human MCF7 cells expressing antioxidant response element assessed as LDH release after 48 hrs; format: cell-based; conditions: MCF7, 48 h
Outline: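 MCF-7/AREc32 cells (ARE-luciferase reporter line; DMEM low glucose, 10% FBS, pen/strep, Geneticin, 37 °C, 5% CO2) exposed to 0–60 μM for 48 h. LDH activity measured in medium and cell lysate via NADH consumption at 340 nm after pyruvate addition. Percent LDH release = supernatant/(supernatant + lysate) × 100. n = 3.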

[15] = target: T1, Nuclear factor erythroid 2-related factor 2 (Homo sapiens); test: Induction of Nrf2 transcriptional activity in human MCF7 cells antioxidant response element at 5 uM after 18 hrs by luciferase reporter gene assay in presence of JNK inhibitor SP600125; format: cell-based
[16] = test system: MCF7; test: Increase in intracellular GSH level in human MCF7 cells expressing antioxidant response element at 10 uM after 24 hrs in presence of p38 MAPK inhibitor SB203580; format: functional, cell-based; outline: as §3
[17] = test system: MCF7; test: Increase in intracellular GSH level in human MCF7 cells expressing antioxidant response element at 10 uM after 24 hrs in presence of catalytic antioxidant MnTDE-1,3IP5+; format: functional, cell-based; outline: as §3
[18] = test system: MCF7; test: Increase in GCL holoenzyme formation in human MCF7 cells expressing antioxidant response element at 20 uM after 24 hrs by native-PAGE immunoblotting technique; format: functional, cell-based

Compound	Activity [3] [%]	Activity [4] [%]	other results
C[S+]([O-])CCCCN=C=S (racemic)			Activity [1]: inactive; Activity [2]: Active
COc1cccc(OC)c1C(=O)/C=C/c1ccccc1Cl	105	211	
O=C(/C=C/c1ccccc1)c1ccccc1 [CHALCONE]	103	115	
COc1cc(O)c(C(=O)/C=C/c2c(F)cccc2F)c(OC)c1	135	226	
CC(C)(C)c1cc(O)ccc1O			Activity [1]: inactive; Activity [2]: Active
COc1cccc(OC)c1C(=O)/C=C/c1cccc(Cl)c1	88	165	
COc1cc(OC)c(C(=O)/C=C/c2c(Cl)cc(Cl)cc2Cl)c(OC)c1	119	246	
COc1cc(OC)c(C(=O)/C=C/c2ccccc2)c(OC)c1	91	209	
COc1ccc(C(=O)/C=C/c2ccccc2Cl)c(OC)c1	109	232	
COc1cc(O)c(C(=O)/C=C/c2ccccc2Cl)c(OC)c1	107	299	Activity [1]: inactive; Activity [2]: Active; Activity [5]: Active; Activity [6]: inactive; Activity [7]: inactive; Activity [8]: Active; Ratio [9]: 4; Ratio [10]: 4; Ratio [11]: 10; Activity [12]: Active; Activity [13]: inactive; IC50 [14]: 25 µM; Activity [15]: inactive; Activity [16]: Active; Activity [17]: Active
O=C(/C=C/c1c(Cl)cccc1Cl)c1ccccc1O	108	180	
COc1cccc(OC)c1/C=C/C(=O)c1c(Cl)cccc1Cl	93	120	
COc1cccc(OC)c1C(=O)/C=C/c1ccccc1	87	158	
COc1cccc(OC)c1C(=O)/C=C/c1ccc(F)cc1F	104	182	
COc1ccc(C(=O)/C=C/c2ccc(OC)cc2OC)c(O)c1	114	160	
O=C(/C=C/c1ccccc1)c1cc(O)ccc1O	82	177	Activity [1]: inactive; Activity [5]: Active; Activity [6]: inactive; Activity [7]: inactive; IC50 [14]: 33 µM; Activity [18]: inactive

Compound	Activity [3] [%]	Activity [4] [%]	other results
COc1cc(O)c(C(=O)/C=C/c2c(Cl)cccc2Cl)c(OC)c1	119	250	
COc1cc(OC)c(C(=O)/C=C/c2c(F)cccc2F)c(OC)c1	118	223	
COc1cc(OC)c(/C=C/C(=O)c2ccc(Cl)c(Cl)c2)c(OC)c1	98	88	
COc1cccc(OC)c1/C=C/C(=O)c1ccccc1	111	189	
COc1ccc(C(=O)/C=C/c2cc(OC)ccc2OC)c(O)c1	100	153	
COc1ccc(C(=O)/C=C/c2cccc(OC)c2OC)c(O)c1	100	174	
COc1ccc(C(=O)/C=C/c2c(OC)cc(OC)cc2OC)c(O)c1	91	104	Activity [1]: inactive
COc1cccc(O)c1C(=O)/C=C/c1c(Cl)cccc1Cl	88	183	
COc1ccc(C(=O)/C=C/c2c(Cl)cccc2Cl)c(O)c1	107	193	
COc1cccc(OC)c1C(=O)/C=C/c1c(Cl)cccc1Cl	122	256	
COc1cccc(OC)c1C(=O)/C=C/c1ccccc1F	103	195	
COc1ccc(C(=O)/C=C/c2c(OC)cccc2OC)c(O)c1	90	231	
COc1ccc(C(=O)/C=C/c2cccc(F)c2)c(OC)c1	78	173	
COc1cc(O)c(C(=O)/C=C/c2ccccc2)c(OC)c1 [FLAVOKAWAIN B]	101	191	
COc1cccc(OC)c1C(=O)/C=C/c1cccc(F)c1	82	171	
COc1cccc(OC)c1C(=O)/C=C/c1ccccc1[N+](=O)[O-]	106	204	
